One may read the inhibition as the drop in the measured response relative to a control, in per cent.

Active and inactive are the calls of the source.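 How the source made its calls: active means inhibition of 50% or more of probe labeling of the enzyme band; inactive means inhibition below 50%.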

Among the data in PubChem BioAssay AID602299 (The Scripps Research Institute Molecular Screening Center, 2012) are inhibition values, retold here.

The target in the assay is Diacylglycerol lipase-beta (Mus musculus) (UniProt Q91WC9). The experiment in a line: blocking of probe labeling on DAGLb – biochemical, gel-based fluorescence, overexpressed mouse, set 2, late-stage follow-up (AID 602299). The settings on record: HEK293T membrane overexpressed mouse DAGLb, gel ABPP fluorescence; at 10 µM; active compounds read high. The gist of the method: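 Material: mouse DAGLb-overexpressing HEK293T membrane proteome; Quantity: 0.3 mg/mL membrane protein; Also added: HT-01 probe, 1 µM; Times: 30 min compound pre-incubation then 30 min probe labeling, 37 °C; Signal: in-gel fluorescence scanning after reducing SDS-PAGE separation; Read-out: % inhibition from band optical density.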
Diacylglycerol lipase-beta (Mus musculus), sequence (Q91WC9 whole entry, looked up): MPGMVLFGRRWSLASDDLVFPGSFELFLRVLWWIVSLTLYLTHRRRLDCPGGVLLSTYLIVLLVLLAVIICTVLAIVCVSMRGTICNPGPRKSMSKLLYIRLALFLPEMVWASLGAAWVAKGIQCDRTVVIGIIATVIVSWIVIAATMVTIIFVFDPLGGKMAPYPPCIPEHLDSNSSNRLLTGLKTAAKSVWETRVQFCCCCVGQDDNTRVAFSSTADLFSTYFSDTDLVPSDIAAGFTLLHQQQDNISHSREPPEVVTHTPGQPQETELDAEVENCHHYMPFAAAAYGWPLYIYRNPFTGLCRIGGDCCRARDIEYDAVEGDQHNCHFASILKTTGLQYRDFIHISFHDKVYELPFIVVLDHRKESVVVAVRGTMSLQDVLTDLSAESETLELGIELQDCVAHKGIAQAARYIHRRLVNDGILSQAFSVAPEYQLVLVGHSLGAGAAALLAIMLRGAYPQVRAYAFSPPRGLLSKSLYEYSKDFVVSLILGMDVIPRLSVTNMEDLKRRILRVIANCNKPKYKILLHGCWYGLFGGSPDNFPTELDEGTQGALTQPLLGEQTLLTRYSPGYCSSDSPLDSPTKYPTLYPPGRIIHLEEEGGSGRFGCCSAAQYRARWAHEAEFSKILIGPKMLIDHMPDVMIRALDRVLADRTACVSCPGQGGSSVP
For `COc1ccccc1-c1ccc(-c2cn(C(=O)N3CCCCC3c3ccccc3)nn2)cc1` (stereo not drawn), the inhibition is 64%.

With `COc1ccccc1-c1ccc(-c2cn(C(=O)N3CCC(Cc4ccccc4)CC3)nn2)cc1`, the inhibition was 98%.

As for `O=C(N1CCCCC1CCc1ccccc1)n1cc(-c2ccc(-c3ccccc3)cc2)nn1` (stereo not drawn), the inhibition was 59%.

`O=C(N1CCCCC1c1ccccc1)n1cc(C(O)(c2ccccc2)c2ccccc2)nn1` (stereo not drawn): the inhibition was 39% (inactive).

For `COc1ccc(-c2ccc(-c3cn(C(=O)N4CCCCC4c4ccccc4)nn3)cc2)cc1` (stereo not drawn), the inhibition was 11% (inactive).

As for `O=C(N1CCCCC1c1ccccc1)n1cc(-c2ccc(-c3ccccc3)cc2)nn1` (stereo not drawn), the inhibition is 50%.

In the case of `COc1ccccc1-c1ccc(-c2cn(C(=O)N3CCCC(Cc4ccccc4)C3)nn2)cc1` (stereo not drawn), the inhibition was 99%.

Take `COc1ccccc1-c1ccc(-c2cn(C(=O)N3CCCCC3CCc3ccccc3)nn2)cc1` (stereo not drawn): the inhibition was 69%.
